The text below walks through data of ChEMBL document CHEMBL1131626 (J Med Chem, 1998).

Assay [1] has as its target T1, Progesterone receptor (Mus musculus) (UniProt Q00175).
T1 sequence (whole entry): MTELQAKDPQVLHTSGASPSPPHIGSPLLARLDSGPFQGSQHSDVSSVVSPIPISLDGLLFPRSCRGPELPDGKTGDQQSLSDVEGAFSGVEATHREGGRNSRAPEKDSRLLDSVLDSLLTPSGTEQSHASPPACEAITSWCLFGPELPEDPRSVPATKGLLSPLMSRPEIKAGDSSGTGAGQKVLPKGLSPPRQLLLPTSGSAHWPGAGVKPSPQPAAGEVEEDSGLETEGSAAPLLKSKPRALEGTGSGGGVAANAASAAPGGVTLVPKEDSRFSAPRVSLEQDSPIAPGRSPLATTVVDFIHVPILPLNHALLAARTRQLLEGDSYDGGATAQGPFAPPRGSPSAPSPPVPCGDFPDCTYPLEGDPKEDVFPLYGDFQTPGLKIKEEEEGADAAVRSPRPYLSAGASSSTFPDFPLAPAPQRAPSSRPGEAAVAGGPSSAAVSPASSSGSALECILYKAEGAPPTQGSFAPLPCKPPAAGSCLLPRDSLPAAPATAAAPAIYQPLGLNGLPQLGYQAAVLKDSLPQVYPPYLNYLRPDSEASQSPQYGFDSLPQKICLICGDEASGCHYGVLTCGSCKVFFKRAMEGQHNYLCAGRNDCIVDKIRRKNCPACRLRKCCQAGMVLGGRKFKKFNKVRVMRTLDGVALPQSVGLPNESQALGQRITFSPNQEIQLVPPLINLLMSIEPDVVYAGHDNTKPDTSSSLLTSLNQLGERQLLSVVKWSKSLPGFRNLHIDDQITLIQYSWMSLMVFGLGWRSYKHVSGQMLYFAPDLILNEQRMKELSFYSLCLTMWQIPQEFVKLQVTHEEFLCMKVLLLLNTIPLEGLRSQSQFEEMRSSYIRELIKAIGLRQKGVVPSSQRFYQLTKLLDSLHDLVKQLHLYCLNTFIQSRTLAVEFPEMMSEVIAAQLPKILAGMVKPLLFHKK
The assay can be described thus: Effect on pregnancy in mice as corpora lutea at 3 mg/mouse dose with simultaneous 0.5 mg RU-486 dose. In kind it is functional, organism-based. Summed up:
(§1)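 Mature virgin ICR mice, 10-12 weeks old, mated overnight; vaginal plug marks day 1. Oral RU486 0.5 mg (~15 mg/kg), alone or with test compound (mg/mouse), on days 2-4. Compounds in ethanol diluted with corn oil, 0.1 mL. Oil controls. Necropsy on day 8 to count corpora lutea and implantation sites and to score pregnancy. Student t-test.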

Assay [2] has as its target T1, Progesterone receptor (Mus musculus). Kind of assay: Effect on pregnancy in mice as corpora lutea at 1 mg/mouse dose with simultaneous 0.5 mg RU-486 dose. In kind it is functional, organism-based. In short, it runs like this:
as §1

Assay [3] shares this target. Kind of assay: Effect on pregnancy in mice as implantation at 1 mg/mouse dose with simultaneous 0.5 mg RU-486 dose. Type of assay: functional. In short, it runs like this: as §1
Assay [4] shares this target. The assay can be described thus: Effect on pregnancy in mice as implantation at 3 mg/mouse dose with simultaneous 0.5 mg RU-486 dose. In kind it is functional. Summed up: as §1
For assay [5] the target is unchanged. The assay can be described thus: Effect on pregnancy in mice as percent pregnant at 1 mg/mouse dose with simultaneous 0.5 mg RU-486 dose. In kind it is functional. Summed up: as §1
The target is the same in assay [6]. The assay can be described thus: Effect on pregnancy in mice as percent pregnant at 3 mg/mouse dose with simultaneous 0.5 mg RU-486 dose. In kind it is functional. Summed up: as §1
Assay [7] shares this target. The assay can be described thus: Effect on pregnancy in mice as number pregnant/mated at 1 mg/mouse dose with simultaneous 0.5 mg RU-486 dose; out of 11. Type of assay: functional. Summed up: as §1
Assay [8] shares this target. The assay can be described thus: Effect on pregnancy in mice as number pregnant/mated at 3 mg/mouse dose with simultaneous 0.5 mg RU-486 dose; out of 9. Type of assay: functional. Summed up: as §1
Assay [9] has the same target. Kind of assay: Effect on pregnancy in mice as corpora lutea at 0.5 mg/mouse dose with simultaneous 0.5 mg RU-486 dose. Type of assay: functional, organism-based. Summed up: as §1
For assay [10] the target is unchanged. Kind of assay: Effect on pregnancy in mice as implantation at 0.5 mg/mouse dose with simultaneous 0.5 mg RU-486 dose. In kind it is functional. Summed up:
as §1

The target is the same in assay [11]. The assay can be described thus: Effect on pregnancy in mice as percent pregnant at 0.5 mg/mouse dose with simultaneous 0.5 mg RU-486 dose. In kind it is functional. In short, it runs like this:
as §1

Assay [12] shares this target. The assay can be described thus: Effect on pregnancy in mice as number pregnant/mated at 0.5 mg/mouse dose with simultaneous 0.5 mg RU-486 dose; out of 16. In kind it is functional. In short, it runs like this: as §1
Assay [13] shares this target. The assay can be described thus: Effect on pregnancy in mice as corpora lutea at 30 mg/mouse dose with simultaneous 0.5 mg RU-486 dose. Type of assay: functional, organism-based. Summed up: as §1
The target is the same in assay [14]. Kind of assay: Effect on pregnancy in mice as corpora lutea at 10 mg/mouse dose with simultaneous 0.5 mg RU-486 dose. Type of assay: functional, organism-based. In short, it runs like this: as §1
The target is the same in assay [15]. Kind of assay: Effect on pregnancy in mice as implantation at 10 mg/mouse dose with simultaneous 0.5 mg RU-486 dose. Type of assay: functional. In short, it runs like this:
as §1

For assay [16] the target is unchanged. Kind of assay: Effect on pregnancy in mice as implantation at 30 mg/mouse dose with simultaneous 0.5 mg RU-486 dose. In kind it is functional. In short, it runs like this:
as §1

Assay [17] shares this target. Kind of assay: Effect on pregnancy in mice as percent pregnant at 10 mg/mouse dose with simultaneous 0.5 mg RU-486 dose. Type of assay: functional. In short, it runs like this: as §1
Assay [18] has the same target. Kind of assay: Effect on pregnancy in mice as percent pregnant at 30 mg/mouse dose with simultaneous 0.5 mg RU-486 dose. In kind it is functional. In short, it runs like this: as §1
Assay [19] has the same target. Kind of assay: Effect on pregnancy in mice as number pregnant/mated at 1 mg/mouse dose with simultaneous 0.5 mg RU-486 dose; out of 10. Type of assay: functional. In short, it runs like this:
as §1

The target is the same in assay [20]. The assay can be described thus: Effect on pregnancy in mice as number pregnant/mated at 10 mg/mouse dose with simultaneous 0.5 mg RU-486 dose; out of 10. Type of assay: functional. In short, it runs like this:
as §1

For assay [21] the target is unchanged. Kind of assay: Effect on pregnancy in mice as number pregnant/mated at 3 mg/mouse dose with simultaneous 0.5 mg RU-486 dose; out of 12. In kind it is functional. Summed up:
as §1

Assay [22] shares this target. Kind of assay: Effect on pregnancy in mice as number pregnant/mated at 30 mg/mouse dose with simultaneous 0.5 mg RU-486 dose; out of 10. Type of assay: functional. In short, it runs like this:
as §1

Regarding `CC#C[C@]1(O)CC[C@H]2[C@@H]3CCC4=CC(=O)CCC4=C3[C@@H](c3ccc(N(C)C)cc3)C[C@@]21C.CC1=CC(C)(C)Nc2ccc3c(c21)C(c1cccc(Cl)c1)Oc1ccc(F)cc1-3`, the Corpora lutea in assay [1] and in [2] was 14.1 in each case. Also, the Implants in assay [3] was determined as 12; in [4], 13.7. In addition, the Pregnant in [5] came out at 91%; in [6] it was 100%. Besides, the No. pregnant/mated came to 10 in [7] and 9 in assay [8].

In assay [9], `CC#C[C@]1(O)CC[C@H]2[C@@H]3CCC4=CC(=O)CCC4=C3[C@@H](c3ccc(N(C)C)cc3)C[C@@]21C` registered a Corpora lutea of 13.4. The same molecule displayed an Implants in [10] of 3.3. In assay [11], this molecule came in with a Pregnant of 18.8%. Besides, the No. pregnant/mated in assay [12] is 3.

`CC#C[C@]1(O)CC[C@H]2[C@@H]3CCC4=CC(=O)CCC4=C3[C@@H](c3ccc(N(C)C)cc3)C[C@@]21C.CC(=O)O[C@]1(C(C)=O)CC[C@H]2[C@@H]3C[C@H](C)C4=CC(=O)CC[C@]4(C)[C@H]3CC[C@@]21C`: the Corpora lutea in assay [1] came to 13.6; in assay [13], 10.7; in assay [2] it was 11.7; in assay [14] it was 12.3. Further, the Implants in [3] came out at 1.2; in [15] it was 1.4; in assay [4], 2.6; in assay [16] it was 6.7. The Pregnant in assay [5] stood at 10%; in [17], 10%; in assay [6], 16.7%; in [18] it was 50%. In addition, the No. pregnant/mated in assay [19] worked out at 1; in [20], 1; in [21], 2; in assay [22] it was 5.
